pIC50: −log10 of the molar value.
What was measured:
[1] = test system: HCT-15; assay: In vitro cytotoxicity expressed as concentration that inhibits 50% of HCT 15 (colon) sensitive variant cell proliferation; assay type: functional, cell-based; settings: Homo sapiens
Outline: (§1)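 Cells were kept at 37 °C in sealed dishes of MEM with 10% heat-inactivated FCS plus glutamine, penicillin, streptomycin and gentamycin. […] Cells were plated at 10 000 cells/mL for 24 h, then given nine concentrations from 10^-5 to 10^-9 M. Growth was read by MTT colorimetric assay.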

[2] = (§2) In vitro cytotoxicity expressed as concentration that inhibits 50% of J82 (bladder) resistant variant cell proliferation; assay type: functional; settings: Homo sapiens; outline: as §1
[3] = In vitro cytotoxicity expressed as concentration that inhibits 50% of J82 (bladder) sensitive variant cell proliferation; assay type: functional; settings: Homo sapiens; outline: as §1
[4] = test system: K562; assay: In vitro cytotoxicity expressed as concentration that inhibits 50% of K562R (resistant clone) cell proliferation; assay type: functional, cell-based; settings: Homo sapiens
[5] = test system: K562; assay: In vitro cytotoxicity expressed as concentration that inhibits 50% of K562S (sensitive clone)cell proliferation; assay type: functional, cell-based; settings: Homo sapiens
[6] = test system: LoVo; assay: In vitro cytotoxicity expressed as concentration that inhibits 50% of LoVo (colon) resistant cell proliferation; assay type: functional, cell-based; settings: Homo sapiens; outline: as §1
[7] = test system: T-24; assay: In vitro cytotoxicity expressed as concentration that inhibits 50% of T24 (bladder) resistant variant cell proliferation; assay type: functional, cell-based; settings: Homo sapiens; outline: as §1
[8] = test system: U373 MG; assay: In vitro cytotoxicity expressed as concentration that inhibits 50% of U373 (glioblastoma) sensitive variant cell proliferation; assay type: functional, cell-based, U-373MG ATCC; settings: Homo sapiens; outline: as §1
[9] = In vitro cytotoxicity expressed as concentration that inhibits 50% of U373 (glioblastoma) resistant variant cell proliferation; assay type: functional, cell-based, U-373MG ATCC; settings: Homo sapiens, U373 MG; outline: as §1
[10] = test system: U-87 MG; assay: In vitro cytotoxicity expressed as concentration that inhibits 50% of U87 (glioblastoma) resistant variant cell proliferation; assay type: functional, cell-based, U-87MG ATCC; settings: Homo sapiens; outline: as §1
[11] = test system: U-87 MG; assay: In vitro cytotoxicity expressed as concentration that inhibits 50% of U87 (glioblastoma) sensitive variant cell proliferation; assay type: functional, cell-based, U-87MG ATCC; settings: Homo sapiens; outline: as §1
[12] = test system: Vero; assay: In vitro cytotoxicity expressed as conc. that inhibits 50% of VERO(monkey kidney) cell proliferation; assay type: functional, cell-based; settings: Chlorocebus sabaeus
Outline: (§3)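 KB and VERO monolayers in medium 199 with 10% newborn calf serum, 12 × 10^4 cells seeded per well. Serial dilutions from a DMSO or water stock were added at seeding, with final DMSO below 1%. Cultures were held 48 h at 37 °C in 5% CO2. Viability was then measured after 18 h in neutral red medium, SDS lysis and dye absorbance at 540 nm.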

[13] = test system: HCT-15; assay: In vitro cytotoxicity expressed as concentration that inhibits 50% of HCT 15 (colon) resistant variant cell proliferation; assay type: functional, cell-based; settings: Homo sapiens; outline: as §1
[14] = organism: Homo sapiens; assay: In vitro cytotoxicity expressed as conc. that inhibits 50% of KB (human) cell proliferation; assay type: functional; outline: as §3
[15] = test system: LoVo; assay: In vitro cytotoxicity expressed as concentration that inhibits 50% of LoVo (colon) sensitive variant cell proliferation; assay type: functional, cell-based; settings: Homo sapiens; outline: as §1
[16] = test system: T-24; assay: In vitro cytotoxicity expressed as concentration that inhibits 50% of T24 (bladder) sensitive variant cell proliferation; assay type: functional, cell-based; settings: Homo sapiens; outline: as §1
[17] = as §2; assay type: functional; settings: Homo sapiens; outline: as §1; remark: listed apart in the source
[18] = test system: HCT-116; assay: In vitro cytotoxicity expressed as concentration that inhibits 50% of HCT(human colon carcinoma)116 cell proliferation; assay type: functional, cell-based
[19] = test system: K562; assay: In vitro cytotoxicity expressed as concentration that inhibit 50% of K562R (resistant clone) cell proliferation; assay type: functional, cell-based; settings: Homo sapiens

| SMILES | pIC50 [1] | pIC50 [2] | pIC50 [3] | pIC50 [4] | pIC50 [5] | pIC50 [6] | pIC50 [7] | pIC50 [8] | pIC50 [9] | pIC50 [10] | pIC50 [11] | pIC50 [12] | pIC50 [13] | pIC50 [14] | pIC50 [15] | pIC50 [16] | pIC50 [17] | pIC50 [18] | pIC50 [19] |
| --- | --- | --- | --- | --- | --- | --- | --- | --- | --- | --- | --- | --- | --- | --- | --- | --- | --- | --- | --- |
| COc1cccc2c1C(=O)c1c(O)c3c(c(O)c1C2=O)C[C@@](O)(C(=O)CO)C[C@@H]3O[C@H]1C[C@H](N)[C@H](O)[C@H](C)O1 [DOXORUBICIN] | 7.30 | < 5.00 | 7.52 | 5.15 | 7.30 | 7.10 | < 5.00 | 8.00 | 6.89 | 6.85 | 7.22 | 5.30 | 7.10 | 7.00 | 8.10 | 7.70 |  |  |  |
| CO[C@H]1Nc2cc3c(cc2C(=O)N2C=C(/C=C/C(=O)N(C)C)C[C@@H]12)OCO3 | 8.10 | 8.00 |  | 7.52 | 7.30 | 8.05 | 8.00 | 7.52 | 7.43 | 7.42 | 7.40 | 7.70 | 8.15 | 8.30 | 8.05 | 8.00 | 8.00 | 7.70 |  |
| CO[C@H]1Nc2ccccc2C(=O)N2C=C(/C=C/C(=O)N(C)C)C[C@@H]12 |  |  |  |  | 7.07 |  |  |  |  |  |  | 7.12 |  | 7.07 |  |  |  | 7.30 | 6.92 |
| CN(C)C(=O)/C=C/C1=CN2C(=O)c3cc4c(cc3NC(S(=O)(=O)O)[C@@H]2C1)OCO4 (some centres not stated) [SODIUM BISULFITE ADDUCT] |  |  |  |  |  |  |  |  |  |  |  | 7.30 |  | 7.30 |  |  |  | 7.60 |  |
| CO[C@@]12[C@H](COC(N)=O)C3=C(C(=O)C(C)=C(N)C3=O)N1C[C@@H]1N[C@@H]12 [MITOMYCIN] |  |  |  |  |  |  |  |  |  |  |  |  |  | 6.30 |  |  |  |  |  |

Source: ChEMBL document CHEMBL1134670, “Synthesis and cytotoxicity on sensitive and doxorubicin-resistant cell lines of new pyrrolo[2,1-c][1,4]benzodiazepines related to anthramycin” (J Med Chem, 2001)
